In brackets after ≈: the same amount, converted by molar mass. Activity calls are given as the source filed them. The calls are words filed in the database; no cut-off is given here.
Tests used:
BT-549 = assay: Cytotoxicity against human BT549 cells assessed as cell viability after 48 hrs by neutral red uptake assay; type: cell-based; conditions: bt-549, 48 h
Outline: (§1)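 Neutral red uptake assay in human cancer lines SK-MEL, KB, BT-549 and SK-OV-3 and in noncancerous mammalian kidney cells VERO and LLC-PK1. The highest tested concentration was 10 μg/mL.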

Pichia kudriavzevii = assay: Antifungal activity against Candida krusei by CLSI method; type: functional, organism-based
Cryptococcus neoformans = assay: Antifungal activity against Cryptococcus neoformans ATCC 90113 after 70 to 74 hrs by CLSI method; type: functional, organism-based; conditions: for IC50 / MIC: Cryptococcus neoformans, ATCC 90113
Outline: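 Growth inhibition of C. neoformans per the CLSI protocol. […] MIC is the lowest test concentration with no detectable growth. MFC is the lowest concentration killing 100% of the organism.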

[1] = Retention time of the compound by reverse phase HPLC analysis; type: physicochemical
Outline: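 Reverse-phase HPLC on a C-18 column (25 cm × 4.6 mm, 5 μM) at 1 mL/min over 40 min. The gradient ran 85−5% with A = 0.1% TFA in H2O and B = 0.1% TFA in CH3CN. Detection was at 220 nm.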

[2] = Selectivity index, ratio of cytotoxicity for pig LLC-PK1 cells to IC50 for Cryptococcus neoformans ATCC 90113; type: toxicity, cell-based; conditions: read-out: Selectivity Index
Vero = assay: Cytotoxicity against African green monkey Vero cells assessed as cell viability after 48 hrs by neutral red uptake assay; type: cell-based; conditions: chlorocebus sabaeus; outline: as §1
SK-MEL = assay: Cytotoxicity against human SK-MEL cells assessed as cell viability after 48 hrs by neutral red uptake assay; type: cell-based; outline: as §1
Aspergillus fumigatus = assay: Antifungal activity against Aspergillus fumigatus by CLSI method; type: functional, organism-based
[3] = Selectivity index, ratio of cytotoxicity for African green monkey Vero cells to IC50 for Cryptococcus neoformans ATCC 90113; type: toxicity, cell-based; conditions: read-out: Selectivity Index
[4] = Selectivity index, ratio of cytotoxicity for human BT549 cells to IC50 for Cryptococcus neoformans ATCC 90113; type: toxicity, cell-based, BT-549; conditions: read-out: Selectivity Index
[5] = Selectivity index, ratio of cytotoxicity for human KB cells to IC50 for Cryptococcus neoformans ATCC 90113; type: toxicity, cell-based; conditions: read-out: Selectivity Index
LLC-PK1 = assay: Cytotoxicity against pig LLC-PK1 cells assessed as cell viability after 48 hrs by neutral red uptake assay; type: cell-based, Sus scrofa; conditions: llc-pk1, 48 h; outline: as §1
[6] = Selectivity index, ratio of cytotoxicity for human SK-MEL cells to IC50 for Cryptococcus neoformans ATCC 90113; type: toxicity, cell-based; conditions: read-out: Selectivity Index
SK-OV-3 = assay: Cytotoxicity against human SKOV3 cells assessed as cell viability after 48 hrs by neutral red uptake assay; type: cell-based; conditions: sk-ov-3, 48 h; outline: as §1
[7] = Selectivity index, ratio of cytotoxicity for human SKOV3 cells to IC50 for Cryptococcus neoformans ATCC 90113; type: toxicity, cell-based, SK-OV-3; conditions: read-out: Selectivity Index
Escherichia coli = assay: Antibacterial activity against Escherichia coli ATCC 35218 after 16 to 20 hrs by CLSI method; type: functional, organism-based
Nakaseomyces glabratus = assay: Antifungal activity against Candida glabrata by CLSI method; type: functional, organism-based
KB = assay: Cytotoxicity against human KB cells assessed as cell viability after 48 hrs by neutral red uptake assay; type: cell-based; outline: as §1
Candida albicans = assay: Antifungal activity against Candida albicans by CLSI method; type: functional, organism-based

Structure (SMILES): COC(=O)[C@H](CCCNC(=N)N)NC(=O)[C@H](Cc1c[nH]c(-c2ccc(OC)cc2)n1)NC(=O)[C@H](CCCNC(=N)N)NC(=O)OC(C)(C)C
- Activity (BT-549): > 10 µg/mL
- Activity (Pichia kudriavzevii): inactive
- MFC100 (Cryptococcus neoformans): 5 µg/mL (≈ 7.27 µM)
- IC50 (Cryptococcus neoformans): 4.06 µg/mL (≈ 5.9 µM)
- MIC (Cryptococcus neoformans): 5 µg/mL (≈ 7.27 µM)
- Retention_time [1]: 13.59 min
- selectivity ratio [2]: > 2.5
- Activity (Vero): > 10 µg/mL
- Activity (SK-MEL): > 10 µg/mL
- Activity (Aspergillus fumigatus): inactive
- selectivity ratio [3]: > 2.5
- selectivity ratio [4]: > 2.5
- selectivity ratio [5]: > 2.5
- Activity (LLC-PK1): > 10 µg/mL
- selectivity ratio [6]: > 2.5
- Activity (SK-OV-3): > 10 µg/mL
- selectivity ratio [7]: > 2.5
- Activity (Escherichia coli): inactive
- Activity (Nakaseomyces glabratus): inactive
- Activity (KB): > 10 µg/mL
- Activity (Candida albicans): inactive

Structure (SMILES): COC(=O)[C@H](CCCNC(=N)N)NC(=O)[C@H](Cc1c[nH]c(-c2ccc(C(C)(C)C)cc2)n1)NC(=O)[C@@H](N)CCCNC(=N)N
- Activity (BT-549): > 10 µg/mL
- Activity (Pichia kudriavzevii): inactive
- MFC100 (Cryptococcus neoformans): 1.25 µg/mL (≈ 2.04 µM)
- IC50 (Cryptococcus neoformans): 0.61 µg/mL (≈ 0.994 µM)
- MIC (Cryptococcus neoformans): 1.25 µg/mL (≈ 2.04 µM)
- selectivity ratio [2]: > 16.3
- Activity (Vero): > 10 µg/mL
- Activity (SK-MEL): > 10 µg/mL
- Activity (Aspergillus fumigatus): inactive
- selectivity ratio [3]: > 16.3
- selectivity ratio [4]: > 16.3
- selectivity ratio [5]: > 16.3
- Activity (LLC-PK1): > 10 µg/mL
- selectivity ratio [6]: > 16.3
- Activity (SK-OV-3): > 10 µg/mL
- selectivity ratio [7]: > 16.3
- Activity (Escherichia coli): inactive
- Activity (Nakaseomyces glabratus): inactive
- Activity (KB): > 10 µg/mL
- Activity (Candida albicans): inactive

Structure (SMILES): COC(=O)[C@H](CCCNC(=N)N)NC(=O)[C@H](Cc1c[nH]c(-c2ccc(C(C)(C)C)cc2)n1)NC(=O)[C@H](CCCNC(=N)N)NC(=O)OC(C)(C)C
- Activity (BT-549): > 10 µg/mL
- Activity (Pichia kudriavzevii): inactive
- MFC100 (Cryptococcus neoformans): 1.25 µg/mL (≈ 1.75 µM)
- IC50 (Cryptococcus neoformans): 0.71 µg/mL (≈ 0.995 µM)
- MIC (Cryptococcus neoformans): 1.25 µg/mL (≈ 1.75 µM)
- Retention_time [1]: 20.91 min
- selectivity ratio [2]: > 14.1
- Activity (Vero): > 10 µg/mL
- Activity (SK-MEL): > 10 µg/mL
- Activity (Aspergillus fumigatus): inactive
- selectivity ratio [3]: > 14.1
- selectivity ratio [4]: > 14.1
- selectivity ratio [5]: > 14.1
- Activity (LLC-PK1): > 10 µg/mL
- selectivity ratio [6]: > 14.1
- Activity (SK-OV-3): > 10 µg/mL
- selectivity ratio [7]: > 14.1
- Activity (Escherichia coli): inactive
- Activity (Nakaseomyces glabratus): inactive
- Activity (KB): > 10 µg/mL
- Activity (Candida albicans): inactive

Structure (SMILES): COc1ccc(-c2nc(C[C@H](NC(=O)[C@H](CCCNC(=N)N)NC(=O)OC(C)(C)C)C(=O)N[C@@H](CCCNC(=N)N)C(=O)NCc3ccccc3)c[nH]2)cc1
- Activity (BT-549): > 10 µg/mL
- Activity (Pichia kudriavzevii): inactive
- MFC100 (Cryptococcus neoformans): 5 µg/mL (≈ 6.55 µM)
- IC50 (Cryptococcus neoformans): 0.68 µg/mL (≈ 0.891 µM)
- MIC (Cryptococcus neoformans): 2.5 µg/mL (≈ 3.28 µM)
- Retention_time [1]: 18.93 min
- selectivity ratio [2]: > 14.7
- Activity (Vero): > 10 µg/mL
- Activity (SK-MEL): > 10 µg/mL
- Activity (Aspergillus fumigatus): inactive
- selectivity ratio [3]: > 14.7
- selectivity ratio [4]: > 14.7
- selectivity ratio [5]: > 14.7
- Activity (LLC-PK1): > 10 µg/mL
- selectivity ratio [6]: > 14.7
- Activity (SK-OV-3): > 10 µg/mL
- selectivity ratio [7]: > 14.7
- Activity (Escherichia coli): inactive
- Activity (Nakaseomyces glabratus): inactive
- Activity (KB): > 10 µg/mL
- Activity (Candida albicans): inactive

Structure (SMILES): COC(=O)[C@H](CCCNC(=N)N)NC(=O)[C@H](Cc1c[nH]c(-c2ccc(-c3ccccc3)cc2)n1)NC(=O)[C@@H](N)CCCNC(=N)N
- Activity (BT-549): > 10 µg/mL
- Activity (Pichia kudriavzevii): inactive
- MFC100 (Cryptococcus neoformans): 1.25 µg/mL (≈ 1.97 µM)
- IC50 (Cryptococcus neoformans): 0.59 µg/mL (≈ 0.931 µM)
- MIC (Cryptococcus neoformans): 1.25 µg/mL (≈ 1.97 µM)
- selectivity ratio [2]: > 16.9
- Activity (Vero): > 10 µg/mL
- Activity (SK-MEL): > 10 µg/mL
- Activity (Aspergillus fumigatus): inactive
- selectivity ratio [3]: > 16.9
- selectivity ratio [4]: > 16.9
- selectivity ratio [5]: > 16.9
- Activity (LLC-PK1): > 10 µg/mL
- selectivity ratio [6]: > 16.9
- Activity (SK-OV-3): > 10 µg/mL
- selectivity ratio [7]: > 16.9
- Activity (Escherichia coli): inactive
- Activity (Nakaseomyces glabratus): inactive
- Activity (KB): > 10 µg/mL
- Activity (Candida albicans): inactive

Structure (SMILES): C[C@@H]1[C@H](O)[C@@H](C)/C=C/C=C/C=C/C=C/C=C/C=C/C=C/[C@H](O[C@@H]2O[C@H](C)[C@@H](O)[C@H](N)[C@@H]2O)C[C@@H]2O[C@](O)(C[C@@H](O)C[C@@H](O)[C@H](O)CC[C@@H](O)C[C@@H](O)CC(=O)O[C@H]1C)C[C@H](O)[C@H]2C(=O)O [AMPHOTERICIN B]
- MFC100 (Cryptococcus neoformans): 1.25 µg/mL (≈ 1.35 µM)
- MIC (Cryptococcus neoformans): 1.25 µg/mL (≈ 1.35 µM)

Structure (SMILES): N=C(N)NCCC[C@H](NC(=O)[C@H](Cc1c[nH]c(-c2ccccc2)n1)NC(=O)[C@@H](N)CCCNC(=N)N)C(=O)NCc1ccccc1
- Activity (BT-549): > 10 µg/mL
- Activity (Pichia kudriavzevii): inactive
- MFC100 (Cryptococcus neoformans): 1.25 µg/mL (≈ 1.98 µM)
- IC50 (Cryptococcus neoformans): 0.73 µg/mL (≈ 1.15 µM)
- MIC (Cryptococcus neoformans): 1.25 µg/mL (≈ 1.98 µM)
- selectivity ratio [2]: > 13.7
- Activity (Vero): > 10 µg/mL
- Activity (SK-MEL): > 10 µg/mL
- Activity (Aspergillus fumigatus): inactive
- selectivity ratio [3]: > 13.7
- selectivity ratio [4]: > 13.7
- selectivity ratio [5]: > 13.7
- Activity (LLC-PK1): > 10 µg/mL
- selectivity ratio [6]: > 13.7
- Activity (SK-OV-3): > 10 µg/mL
- selectivity ratio [7]: > 13.7
- Activity (Escherichia coli): inactive
- Activity (Nakaseomyces glabratus): inactive
- Activity (KB): > 10 µg/mL
- Activity (Candida albicans): inactive

Structure (SMILES): COC(=O)[C@H](CCCNC(=N)N)NC(=O)[C@H](Cc1c[nH]c(-c2ccc(OC)cc2)n1)NC(=O)[C@@H](N)CCCNC(=N)N
- Activity (BT-549): > 10 µg/mL
- Activity (Pichia kudriavzevii): inactive
- MFC100 (Cryptococcus neoformans): 5 µg/mL (≈ 8.51 µM)
- IC50 (Cryptococcus neoformans): 3.93 µg/mL (≈ 6.69 µM)
- MIC (Cryptococcus neoformans): 5 µg/mL (≈ 8.51 µM)
- selectivity ratio [2]: > 2.5
- Activity (Vero): > 10 µg/mL
- Activity (SK-MEL): > 10 µg/mL
- Activity (Aspergillus fumigatus): inactive
- selectivity ratio [3]: > 2.5
- selectivity ratio [4]: > 2.5
- selectivity ratio [5]: > 2.5
- Activity (LLC-PK1): > 10 µg/mL
- selectivity ratio [6]: > 2.5
- Activity (SK-OV-3): > 10 µg/mL
- selectivity ratio [7]: > 2.5
- Activity (Escherichia coli): inactive
- Activity (Nakaseomyces glabratus): inactive
- Activity (KB): > 10 µg/mL
- Activity (Candida albicans): inactive

Structure (SMILES): Cc1ccc(-c2nc(C[C@H](NC(=O)[C@@H](N)CCCNC(=N)N)C(=O)N[C@@H](CCCNC(=N)N)C(=O)NCc3ccccc3)c[nH]2)cc1
- Activity (BT-549): > 10 µg/mL
- Activity (Pichia kudriavzevii): inactive
- MFC100 (Cryptococcus neoformans): 10 µg/mL (≈ 15.5 µM)
- IC50 (Cryptococcus neoformans): 0.35 µg/mL (≈ 0.541 µM)
- MIC (Cryptococcus neoformans): 0.63 µg/mL (≈ 0.974 µM)
- selectivity ratio [2]: > 28.6
- Activity (Vero): > 10 µg/mL
- Activity (SK-MEL): > 10 µg/mL
- Activity (Aspergillus fumigatus): inactive
- selectivity ratio [3]: > 28.6
- selectivity ratio [4]: > 28.6
- selectivity ratio [5]: > 28.6
- Activity (LLC-PK1): > 10 µg/mL
- selectivity ratio [6]: > 28.6
- Activity (SK-OV-3): > 10 µg/mL
- selectivity ratio [7]: > 28.6
- Activity (Escherichia coli): inactive
- Activity (Nakaseomyces glabratus): inactive
- Activity (KB): > 10 µg/mL
- Activity (Candida albicans): inactive
